Laboratory results reported in ChEMBL document CHEMBL4689842, “EUbOPEN Chemogenomics Library wave 1” (2021).

Legend:
Assay type in all cases: toxicity, cell-based
Fibroblast [1] = test: Incucyte cell viability with human fibroblast; settings: 10 µM, compound concentration 10 uM; further: filed as whole numbers so only -1 and 0 and 1 occur
HEK-293T = test: Incucyte cell viability with HEK293T; settings: human, 10 µM, compound concentration 10 uM; further: filed as whole numbers so only -1 and 0 and 1 occur
U2OS = test: Incucyte cell viability with U2OS; settings: human, 10 µM, compound concentration 10 uM; further: filed as whole numbers so only -1 and 0 and 1 occur
Fibroblast [2] = test: Multiplex assay against human fibroblast
Outline: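 Per cents of healthy-nucleus cells form the tubulin, mitochondrial-mass and membrane-permeability phenotype values. Live cells were stained at seeding with Hoechst33342, BioTracker Green Microtubule Cytoskeleton Dye, MitoTracker Red and Annexin V Alexa Fluor 680. After compound addition they were imaged on a CQ1 microscope at 37°C and 5% CO2, and CellPathfinder machine-learning gating split them into Hoechst high-intensity objects or normal cells, normal cells into healthy, pyknosed or fragmented nuclei, and pyknosed cells into mitotic or apoptotic.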

[3] = 6 h, replicate number 1, timepoint 6 hours
[4] = 6 h, replicate number 2, timepoint 6 hours
[5] = 12 h, replicate number 1, timepoint 12 hours
[6] = 18 h, replicate number 1, timepoint 18 hours
[7] = 18 h, replicate number 2, timepoint 18 hours
[8] = 24 h, replicate number 1, timepoint 24 hours
[9] = 0 h, replicate number 1, timepoint 0 hours
[10] = 12 h, 1 µM, compound concentration 1 uM, replicate 1
[11] = 12 h, 1 µM, compound concentration 1 uM, replicate 2
[12] = 12 h, 10 µM, compound concentration 10 uM, replicate 1
[13] = 12 h, 10 µM, compound concentration 10 uM, replicate 2
[14] = 24 h, 1 µM, compound concentration 1 uM, replicate 1
[15] = 24 h, 1 µM, compound concentration 1 uM, replicate 2
[16] = 24 h, 10 µM, compound concentration 10 uM, replicate 1
[17] = 24 h, 10 µM, compound concentration 10 uM, replicate 2
[18] = 48 h, 1 µM, compound concentration 1 uM, replicate 1
[19] = 48 h, 1 µM, compound concentration 1 uM, replicate 2
[20] = 48 h, 10 µM, compound concentration 10 uM, replicate 1
[21] = 48 h, 10 µM, compound concentration 10 uM, replicate 2

Structure (SMILES): Cc1cc2c(cc1N1C(=O)c3cccc4c(CCCO)ccc(c34)C1=O)n(C)c(=O)n2C
- Growth Rate (Fibroblast [1]; 0 h, replicate number 2, timepoint 0 hours): 0
- Growth Rate (Fibroblast [1]; [3]): 0
- Growth Rate (Fibroblast [1]; [4]): 1
- Growth Rate (Fibroblast [1]; [5]): 0
- Growth Rate (Fibroblast [1]; 12 h, replicate number 2, timepoint 12 hours): 1
- Growth Rate (Fibroblast [1]; [6]): 0
- Growth Rate (Fibroblast [1]; [7]): 1
- Growth Rate (Fibroblast [1]; [8]): 0
- Growth Rate (Fibroblast [1]; 24 h, replicate number 2, timepoint 24 hours): 1
- Growth Rate (HEK-293T; [9]): 1
- Growth Rate (HEK-293T; [8]): 1
- Growth Rate (U2OS; [9]): 0
- Growth Rate (U2OS; [3]): 0
- Growth Rate (U2OS; [4]): 1
- Growth Rate (U2OS; [5]): 0
- Growth Rate (U2OS; [6]): 0
- Growth Rate (U2OS; [7]): 1
- Growth Rate (U2OS; [8]): 0
- Population Apoptotic (%) (Fibroblast [2]; [10]): 68%
- Population Fragmented Nuclei (%) (Fibroblast [2]; [10]): 19%
- Population Healthy Nuclei (%) (Fibroblast [2]; [10]): 49%
- Population Hoechst High Intensity Objects (%) (Fibroblast [2]; [10]): 17%
- Population Membrane Permeable-Phenotype (%) (Fibroblast [2]; [10]): 30%
- Population Mitochondria Different-Phenotype (%) (Fibroblast [2]; [10]): 8%
- Population Mitotic Cells (%) (Fibroblast [2]; [10]): 31%
- Population Normal (%) (Fibroblast [2]; [10]): 82%
- Population Pyknosed Nuclei (%) (Fibroblast [2]; [10]): 31%
- Population Tubulin-Different-Phenotype (%) (Fibroblast [2]; [10]): 41%
- Total Cell Count (Fibroblast [2]; [10]): 148
- Population Apoptotic (%) (Fibroblast [2]; [11]): 0%
- Population Fragmented Nuclei (%) (Fibroblast [2]; [11]): 6%
- Population Healthy Nuclei (%) (Fibroblast [2]; [11]): 90%
- Population Hoechst High Intensity Objects (%) (Fibroblast [2]; [11]): 8%
- Population Membrane Permeable-Phenotype (%) (Fibroblast [2]; [11]): 1%
- Population Mitochondria Different-Phenotype (%) (Fibroblast [2]; [11]): 22%
- Population Mitotic Cells (%) (Fibroblast [2]; [11]): 100%
- Population Normal (%) (Fibroblast [2]; [11]): 91%
- Population Pyknosed Nuclei (%) (Fibroblast [2]; [11]): 3%
- Population Tubulin-Different-Phenotype (%) (Fibroblast [2]; [11]): 24%
- Total Cell Count (Fibroblast [2]; [11]): 104
- Population Apoptotic (%) (Fibroblast [2]; [12]): 68%
- Population Fragmented Nuclei (%) (Fibroblast [2]; [12]): 21%
- Population Healthy Nuclei (%) (Fibroblast [2]; [12]): 46%
- Population Hoechst High Intensity Objects (%) (Fibroblast [2]; [12]): 12%
- Population Membrane Permeable-Phenotype (%) (Fibroblast [2]; [12]): 21%
- Population Mitochondria Different-Phenotype (%) (Fibroblast [2]; [12]): 7%
- Population Mitotic Cells (%) (Fibroblast [2]; [12]): 31%
- Population Normal (%) (Fibroblast [2]; [12]): 87%
- Population Pyknosed Nuclei (%) (Fibroblast [2]; [12]): 31%
- Population Tubulin-Different-Phenotype (%) (Fibroblast [2]; [12]): 72%
- Total Cell Count (Fibroblast [2]; [12]): 126
- Population Apoptotic (%) (Fibroblast [2]; [13]): 37%
- Population Fragmented Nuclei (%) (Fibroblast [2]; [13]): 20%
- Population Healthy Nuclei (%) (Fibroblast [2]; [13]): 63%
- Population Hoechst High Intensity Objects (%) (Fibroblast [2]; [13]): 9%
- Population Membrane Permeable-Phenotype (%) (Fibroblast [2]; [13]): 29%
- Population Mitochondria Different-Phenotype (%) (Fibroblast [2]; [13]): 77%
- Population Mitotic Cells (%) (Fibroblast [2]; [13]): 62%
- Population Normal (%) (Fibroblast [2]; [13]): 90%
- Population Pyknosed Nuclei (%) (Fibroblast [2]; [13]): 16%
- Population Tubulin-Different-Phenotype (%) (Fibroblast [2]; [13]): 96%
- Total Cell Count (Fibroblast [2]; [13]): 54
- Population Apoptotic (%) (Fibroblast [2]; [14]): 46%
- Population Fragmented Nuclei (%) (Fibroblast [2]; [14]): 20%
- Population Healthy Nuclei (%) (Fibroblast [2]; [14]): 55%
- Population Hoechst High Intensity Objects (%) (Fibroblast [2]; [14]): 19%
- Population Membrane Permeable-Phenotype (%) (Fibroblast [2]; [14]): 31%
- Population Mitochondria Different-Phenotype (%) (Fibroblast [2]; [14]): 5%
- Population Mitotic Cells (%) (Fibroblast [2]; [14]): 53%
- Population Normal (%) (Fibroblast [2]; [14]): 80%
- Population Pyknosed Nuclei (%) (Fibroblast [2]; [14]): 24%
- Population Tubulin-Different-Phenotype (%) (Fibroblast [2]; [14]): 41%
- Total Cell Count (Fibroblast [2]; [14]): 130
- Population Apoptotic (%) (Fibroblast [2]; [15]): 40%
- Population Fragmented Nuclei (%) (Fibroblast [2]; [15]): 7%
- Population Healthy Nuclei (%) (Fibroblast [2]; [15]): 87%
- Population Hoechst High Intensity Objects (%) (Fibroblast [2]; [15]): 3%
- Population Membrane Permeable-Phenotype (%) (Fibroblast [2]; [15]): 0%
- Population Mitochondria Different-Phenotype (%) (Fibroblast [2]; [15]): 27%
- Population Mitotic Cells (%) (Fibroblast [2]; [15]): 60%
- Population Normal (%) (Fibroblast [2]; [15]): 96%
- Population Pyknosed Nuclei (%) (Fibroblast [2]; [15]): 5%
- Population Tubulin-Different-Phenotype (%) (Fibroblast [2]; [15]): 17%
- Total Cell Count (Fibroblast [2]; [15]): 96
- Population Apoptotic (%) (Fibroblast [2]; [16]): 58%
- Population Fragmented Nuclei (%) (Fibroblast [2]; [16]): 22%
- Population Healthy Nuclei (%) (Fibroblast [2]; [16]): 47%
- Population Hoechst High Intensity Objects (%) (Fibroblast [2]; [16]): 15%
- Population Membrane Permeable-Phenotype (%) (Fibroblast [2]; [16]): 13%
- Population Mitochondria Different-Phenotype (%) (Fibroblast [2]; [16]): 17%
- Population Mitotic Cells (%) (Fibroblast [2]; [16]): 41%
- Population Normal (%) (Fibroblast [2]; [16]): 84%
- Population Pyknosed Nuclei (%) (Fibroblast [2]; [16]): 29%
- Population Tubulin-Different-Phenotype (%) (Fibroblast [2]; [16]): 45%
- Total Cell Count (Fibroblast [2]; [16]): 115
- Population Apoptotic (%) (Fibroblast [2]; [17]): 80%
- Population Fragmented Nuclei (%) (Fibroblast [2]; [17]): 18%
- Population Healthy Nuclei (%) (Fibroblast [2]; [17]): 62%
- Population Hoechst High Intensity Objects (%) (Fibroblast [2]; [17]): 11%
- Population Membrane Permeable-Phenotype (%) (Fibroblast [2]; [17]): 41%
- Population Mitochondria Different-Phenotype (%) (Fibroblast [2]; [17]): 76%
- Population Mitotic Cells (%) (Fibroblast [2]; [17]): 20%
- Population Normal (%) (Fibroblast [2]; [17]): 88%
- Population Pyknosed Nuclei (%) (Fibroblast [2]; [17]): 18%
- Population Tubulin-Different-Phenotype (%) (Fibroblast [2]; [17]): 76%
- Total Cell Count (Fibroblast [2]; [17]): 61
- Population Apoptotic (%) (Fibroblast [2]; [18]): 34%
- Population Fragmented Nuclei (%) (Fibroblast [2]; [18]): 31%
- Population Healthy Nuclei (%) (Fibroblast [2]; [18]): 45%
- Population Hoechst High Intensity Objects (%) (Fibroblast [2]; [18]): 21%
- Population Membrane Permeable-Phenotype (%) (Fibroblast [2]; [18]): 28%
- Population Mitochondria Different-Phenotype (%) (Fibroblast [2]; [18]): 2%
- Population Mitotic Cells (%) (Fibroblast [2]; [18]): 65%
- Population Normal (%) (Fibroblast [2]; [18]): 78%
- Population Pyknosed Nuclei (%) (Fibroblast [2]; [18]): 22%
- Population Tubulin-Different-Phenotype (%) (Fibroblast [2]; [18]): 30%
- Total Cell Count (Fibroblast [2]; [18]): 129
- Population Apoptotic (%) (Fibroblast [2]; [19]): 100%
- Population Fragmented Nuclei (%) (Fibroblast [2]; [19]): 28%
- Population Healthy Nuclei (%) (Fibroblast [2]; [19]): 69%
- Population Hoechst High Intensity Objects (%) (Fibroblast [2]; [19]): 9%
- Population Membrane Permeable-Phenotype (%) (Fibroblast [2]; [19]): 21%
- Population Mitochondria Different-Phenotype (%) (Fibroblast [2]; [19]): 1%
- Population Mitotic Cells (%) (Fibroblast [2]; [19]): 0%
- Population Normal (%) (Fibroblast [2]; [19]): 90%
- Population Pyknosed Nuclei (%) (Fibroblast [2]; [19]): 2%
- Population Tubulin-Different-Phenotype (%) (Fibroblast [2]; [19]): 35%
- Total Cell Count (Fibroblast [2]; [19]): 118
- Population Apoptotic (%) (Fibroblast [2]; [20]): 90%
- Population Fragmented Nuclei (%) (Fibroblast [2]; [20]): 35%
- Population Healthy Nuclei (%) (Fibroblast [2]; [20]): 54%
- Population Hoechst High Intensity Objects (%) (Fibroblast [2]; [20]): 18%
- Population Membrane Permeable-Phenotype (%) (Fibroblast [2]; [20]): 22%
- Population Mitotic Cells (%) (Fibroblast [2]; [20]): 10%
- Population Normal (%) (Fibroblast [2]; [20]): 81%
- Population Pyknosed Nuclei (%) (Fibroblast [2]; [20]): 10%
- Population Tubulin-Different-Phenotype (%) (Fibroblast [2]; [20]): 62%
- Total Cell Count (Fibroblast [2]; [20]): 120
- Population Apoptotic (%) (Fibroblast [2]; [21]): 66%
- Population Fragmented Nuclei (%) (Fibroblast [2]; [21]): 26%
- Population Healthy Nuclei (%) (Fibroblast [2]; [21]): 68%
- Population Hoechst High Intensity Objects (%) (Fibroblast [2]; [21]): 9%
- Population Membrane Permeable-Phenotype (%) (Fibroblast [2]; [21]): 23%
- Population Mitochondria Different-Phenotype (%) (Fibroblast [2]; [21]): 5%
- Population Mitotic Cells (%) (Fibroblast [2]; [21]): 33%
- Population Normal (%) (Fibroblast [2]; [21]): 90%
- Population Pyknosed Nuclei (%) (Fibroblast [2]; [21]): 6%
- Population Tubulin-Different-Phenotype (%) (Fibroblast [2]; [21]): 85%
- Total Cell Count (Fibroblast [2]; [21]): 55
